# Reference: ChEMBL document CHEMBL1132491, “Benzimidazole derivatives. 2. Synthesis and structure-activity relationships of new azabicyclic benzimidazole-4-carboxylic acid derivatives with affinity for serotoninergic 5-HT(3) receptors” (J Med Chem, 1999)
# Assays:
# [1] = target: 5-hydroxytryptamine receptor 4 (Rattus norvegicus, UniProt Q62758); test: In vitro affinity at serotonergic 5-hydroxytryptamine 4 receptor by radioligand binding assay using [3H]GR-113808 in rat striatum membranes.; format: cell membranes
# [2] = target: T1, Serotonin 3 (5-HT3) receptor (Rattus norvegicus, UniProt P35563+Q9JJ16); test: In vitro affinity at serotonergic 5-hydroxytryptamine 3 receptor by radioligand binding assay, using [3H]-LY 278584 in rat cerebral cortex membranes.; format: cell membranes
# T1 sequence (P35563 whole entry): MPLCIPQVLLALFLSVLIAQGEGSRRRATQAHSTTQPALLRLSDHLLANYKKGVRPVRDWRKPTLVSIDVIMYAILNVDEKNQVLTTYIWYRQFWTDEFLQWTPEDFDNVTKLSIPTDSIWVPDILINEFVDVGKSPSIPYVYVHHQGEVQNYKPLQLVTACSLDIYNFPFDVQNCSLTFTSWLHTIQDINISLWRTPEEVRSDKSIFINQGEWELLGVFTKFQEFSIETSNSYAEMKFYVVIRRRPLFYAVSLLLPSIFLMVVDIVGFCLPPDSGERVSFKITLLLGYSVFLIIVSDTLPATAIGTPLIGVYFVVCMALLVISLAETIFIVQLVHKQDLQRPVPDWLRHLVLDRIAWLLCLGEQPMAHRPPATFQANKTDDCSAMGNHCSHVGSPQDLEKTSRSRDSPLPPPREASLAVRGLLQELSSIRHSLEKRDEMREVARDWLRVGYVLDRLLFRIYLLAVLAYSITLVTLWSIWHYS
# T1 sequence (Q9JJ16 whole entry): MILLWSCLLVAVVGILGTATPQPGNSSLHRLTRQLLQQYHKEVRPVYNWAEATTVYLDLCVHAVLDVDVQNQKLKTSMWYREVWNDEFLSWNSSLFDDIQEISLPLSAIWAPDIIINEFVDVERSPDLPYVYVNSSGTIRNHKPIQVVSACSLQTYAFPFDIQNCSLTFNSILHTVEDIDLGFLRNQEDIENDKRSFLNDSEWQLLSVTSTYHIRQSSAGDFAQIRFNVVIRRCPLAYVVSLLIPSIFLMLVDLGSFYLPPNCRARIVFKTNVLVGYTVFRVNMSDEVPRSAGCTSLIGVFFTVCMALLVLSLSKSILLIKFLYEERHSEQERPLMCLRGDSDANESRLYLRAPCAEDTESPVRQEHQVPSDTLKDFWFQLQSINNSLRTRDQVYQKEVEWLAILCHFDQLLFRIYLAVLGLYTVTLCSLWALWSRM
# Procedure, shortened: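 Rat cerebral cortex membranes prepared in 0.32 M sucrose, then washed in 50 mM Tris-HCl pH 7.4 and preincubated at 37 °C for 10 min. About 2 mg/mL protein incubated 30 min at 25 °C with 0.7 nM [3H]LY 278584 and six competitor concentrations. Buffer contained pargyline, ascorbate and CaCl2. Nonspecific binding defined with 10 μM 5-HT. Triplicates, filtration, scintillation counting. Ki from IC50 via Cheng–Prusoff, means of 2–4 assays.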
# [3] = target: T1, Serotonin 3 (5-HT3) receptor; test: Compound was evaluated for its in vitro affinity at serotonergic 5-hydroxytryptamine 3 receptor by radioligand binding assay, using [3H]-LY 278584 in rat cerebral cortex membranes.; format: cell membranes
# Cavia porcellus [4] = species: Cavia porcellus; test: Single-point analysis using 5(10e-9) M concentration of the antagonist (pA2= -log([B]/concentration ratio-1); [B] =concentration of the antagonist).; format: functional; settings: read-out: pA2 (converted)
# Procedure, shortened: (§1)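 Ileal strip preparation with methysergide 10^-6 M present. Paired noncumulative 5-HT curves are run, with the antagonist at 5×10^-9 M added 30 min before the second curve. The concentration ratio is taken at the 5-HT level giving 50% of the control maximum in the ≥10^-6 M phase. Single-point pA2 = −log([B]/(CR−1)) (Furchgott).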
# [5] = target: Serotonin 3 (5-HT3) receptor (Homo sapiens) (UniProt P46098+A5X5Y0+O95264+Q70Z44+Q8WXA8); settings: Cavia porcellus; Ileum
# Cavia porcellus [6] = species: Cavia porcellus; test: Single-point analysis using 5(10e-9) M concentration of the antagonist (pA2= -log([B]/concentration ratio-1); [B] =concentration of the antagonist); format: functional; settings: read-out: pA2 (converted); procedure, shortened: as §1
# Sequence of 5-hydroxytryptamine receptor 4 (Q62758 whole entry): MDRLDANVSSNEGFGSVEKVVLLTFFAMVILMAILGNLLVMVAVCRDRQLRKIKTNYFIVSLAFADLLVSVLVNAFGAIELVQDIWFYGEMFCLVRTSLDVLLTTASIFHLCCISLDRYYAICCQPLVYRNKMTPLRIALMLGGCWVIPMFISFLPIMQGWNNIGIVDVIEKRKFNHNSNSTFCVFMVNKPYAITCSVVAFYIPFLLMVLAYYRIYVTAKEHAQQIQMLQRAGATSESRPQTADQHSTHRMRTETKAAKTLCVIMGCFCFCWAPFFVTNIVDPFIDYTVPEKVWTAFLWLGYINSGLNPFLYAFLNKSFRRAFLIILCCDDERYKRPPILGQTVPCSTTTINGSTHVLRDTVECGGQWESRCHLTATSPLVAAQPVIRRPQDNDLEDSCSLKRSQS
SMILES,Ki [1] [nM],Ki [2] [nM],other results
O=C(N[C@@H]1CN2CCC1CC2)c1cc(Br)cc2nc[nH]c12,38.3,0.28,–
CN1C2CCCC1CC(OC(=O)c1cc(Cl)cc3[nH]cnc13)C2 (stereo not given),–,88.7,–
O=C(N[C@H]1CN2CCC1CC2)c1cc(Cl)cc2nc[nH]c12,205,0.76,–
CN1C2CCC1CC(OC(=O)c1cc(Cl)cc3[nH]cnc13)C2 (stereo not given),356,61.2,–
CN1C2CCCC1CC(NC(=O)c1nn(C)c3ccccc13)C2 (stereo not given) [GRANISETRON],> 1000,–,–
O=C(NC1CN2CCC1CC2)c1cc(Br)c([N+](=O)[O-])c2nc[nH]c12 (stereo not given),> 10000,8.8,–
CN1C2CCC1CC(OC(=O)c1cccc3[nH]cnc13)C2 (stereo in doubt; 24),> 10000,–,Ki [3]: > 1000 nM
Cc1nccn1CC1CCc2c(c3ccccc3n2C)C1=O (stereo not given) [ONDANSETRON],–,–,Kb (Cavia porcellus [4]): 0.126 nM; ED50 [5]: 43 µM
Nc1c(Cl)cc(C(=O)NC2CN3CCC2CC3)c2[nH]cnc12 (stereo not given),187,0.24,–
CN1C2CCC1CC(NC(=O)c1cc(Cl)cc3nc[nH]c13)C2 (stereo not given),319,16.6,–
CCC1CCN(C)C[C@@H]1NC(=O)c1cccc2nc[nH]c12 (stereo not given in full),> 10000,38.3,–
CCC1CCN(C)C[C@H]1NC(=O)c1cccc2[nH]cnc12 (stereo not given in full),> 1000,2.6,Kb (Cavia porcellus [6]): 0.251 nM
O=C(N[C@@H]1CN2CCC1CC2)c1cc(Cl)cc2nc[nH]c12,> 10000,0.13,Kb (Cavia porcellus [6]): 0.126 nM; ED50 [5]: 17 µM
O=C(N[C@@H]1CN2CCC1CC2)c1cc(Cl)c([N+](=O)[O-])c2nc[nH]c12,> 1000,1.7,Kb (Cavia porcellus [6]): 0.794 nM; ED50 [5]: 68 µM
Nc1ccc(C(=O)NC2CN3CCC2CC3)c2[nH]cnc12 (stereo not given),779,2.4,–
CN1C2CCCC1CC(OC(=O)c1cccc3nc[nH]c13)C2 (stereo not given),–,–,Ki [3]: 678 nM
CN1C2CCCC1CC(NC(=O)c1cc(Cl)cc3nc[nH]c13)C2 (stereo not given),> 1000,83,–
CN1C2CCC1CC(OC(=O)c1cccc3[nH]cnc13)C2 (stereo in doubt; 23),> 10000,–,Ki [3]: > 1000 nM
CN1C2CCC1CC(NC(=O)c1cccc3[nH]cnc13)C2 (stereo not given),> 10000,118,–
CN1C2CCCC1CC(NC(=O)c1cccc3[nH]cnc13)C2 (stereo not given),> 10000,230,–
O=C(NC1CN2CCC1CC2)c1cc(Cl)c([N+](=O)[O-])c2nc[nH]c12 (stereo not given),> 1000,5.2,–
O=C(NC1CN2CCC1CC2)c1cc(Br)cc2nc[nH]c12 (stereo not given),168,0.29,–
Nc1c(Br)cc(C(=O)NC2CN3CCC2CC3)c2[nH]cnc12 (stereo not given),227,0.42,–
O=C(N[C@H]1CN2CCC1CC2)c1cc(Br)cc2nc[nH]c12,270,3.4,–
